Measurements: ChEMBL document CHEMBL4680154, “The optimization of xanthine derivatives leading to HBK001 hydrochloride as a potent dual ligand targeting DPP-IV and GPR119” (Eur J Med Chem, 2020)
≈ marks a conversion by molar mass, not a printed value. Calls of active or inactive are those of the source. No cut-off for these calls is given here.

Columns and labels:
Mus musculus [1] = test: Antidiabetic activity in ICR mouse assessed as reduction in blood glucose level at 30 mg/kg, po administered as single dose followed by oral glucose challenge measured after 30 mins by glucose oxidase method; format: functional, organism-based
How it was run: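 Overnight-fasted ICR mice given compound by oral gavage (vehicle distilled water) before a 2 g/kg oral glucose load. Tail-tip blood taken at 0, 30, 60 and 120 min; glucose measured by the glucose oxidase method. n = 10 per group, mean ± SEM.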

[2] = biological target: T1, Glucose-dependent insulinotropic receptor (Homo sapiens) (UniProt Q8TDV5); test: Agonist activity at CREB-LBD and Gal4-DBD fused recombinant human GPR119 expressed in HEK293 cells at 1 uM by firefly luciferase assay relative to AR231453; format: functional, cell-based; details: filed as agonist
T1 sequence (whole entry): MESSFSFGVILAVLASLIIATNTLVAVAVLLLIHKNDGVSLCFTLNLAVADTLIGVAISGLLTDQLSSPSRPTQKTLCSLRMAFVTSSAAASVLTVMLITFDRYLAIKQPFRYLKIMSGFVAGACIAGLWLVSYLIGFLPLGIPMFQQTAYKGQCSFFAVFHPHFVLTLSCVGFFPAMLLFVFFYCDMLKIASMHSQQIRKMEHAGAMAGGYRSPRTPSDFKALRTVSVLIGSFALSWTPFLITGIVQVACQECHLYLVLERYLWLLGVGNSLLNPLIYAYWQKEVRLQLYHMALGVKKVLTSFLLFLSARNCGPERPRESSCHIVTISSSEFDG
How it was run: (§1)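 HEK293 cells transiently transfected with human GPR119, a Gal4-DBD/CREB-LBD fusion and a Gal4 UAS-driven luciferase reporter, then treated with compound (DMSO vehicle). Firefly luciferase luminescence read. Activation fold = compound/vehicle, expressed as percent of the AR231453 activation fold. EC50 obtained by curve fitting.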

DPP8/9 = DPP8/9 (Homo sapiens, UniProt Q6V1X1+Q86TI2); test: Inhibition of recombinant human DPP8/9 expressed in Rosetta cells at 10 uM using Gly-Pro-p-nitroanilide as substrate incubated for 1 hr relative to control; details: probe Gly-Pro-p-nitroanilide
[3] = biological target: T2, Glucose-dependent insulinotropic receptor (Homo sapiens, UniProt Q8TDV5); test: Agonist activity at CREB-LBD and Gal4-DBD fused recombinant human GPR119 expressed in HEK293 cells by firefly luciferase assay; format: functional, cell-based; how it was run: as §1
T2 sequence (Q8TDV5 whole entry): T1 sequence (whole entry)

Mus musculus [4] = test: Antidiabetic activity in ICR mouse assessed as reduction in blood glucose AUC at 10 mg/kg, po administered as single dose followed by glucose challenge measured upto 120 mins by OGTT relative to control; format: functional; parameters: scale not given: the % may be the effect or the level left; details: time min <=120
How it was run: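 ICR mice were fasted overnight and dosed by oral gavage, with distilled water as vehicle, before an oral glucose load of 2 g/kg. Tail-tip blood was sampled at 0, 30, 60 and 120 min and glucose measured by the glucose oxidase method. AUC was compared with the vehicle group. n = 10 per group, mean ± SEM.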

[5] = Metabolic stability in ICR/CD-1 mouse hepatocytes assessed as parent compound remaining incubated for 30 mins by LC-MS/MS analysis; format: ADME, cell-based, Hepatocyte; details: read-out: Stabilty
How it was run: (§2)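 Hepatocytes from male ICR/CD-1 mice, male Sprague-Dawley rats, or mixed human donors. Parent compound measured after 30 min incubation and normalised to the time-zero concentration.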

[6] = Metabolic stability in Sprague-Dawley rat hepatocytes assessed as parent compound remaining incubated for 30 mins by LC-MS/MS analysis; format: ADME, cell-based, Hepatocyte; details: read-out: Stabilty; how it was run: as §2
[7] = Metabolic stability in human hepatocytes assessed as parent compound remaining incubated for 30 mins by LC-MS/MS analysis; format: ADME, cell-based, Hepatocyte; details: read-out: Stabilty; how it was run: as §2
Vero = test: Cytotoxicity against African green monkey Vero cells incubated for 48 hrs by MTT assay; details: Chlorocebus sabaeus

Activity [2] [%] | EC50 [3] [nM] | SMILES | inhibition at 1 h, 10 µM (DPP8/9) [%] | other results
80 | 830 | CC#CCn1c(N2CCC[C@@H](N)C2)nc2c1c(=O)n(CCCN1CCC(c3ncc(-c4ccccc4)o3)CC1)c(=O)n2C | 3.3 | –
60 | 2560 | CC#CCn1c(N2CCC[C@@H](N)C2)nc2c1c(=O)n(CCCN1CCN(c3ncc(C)cn3)CC1)c(=O)n2C | – | –
53 | – | CC#CCn1c(N2CCC[C@@H](N)C2)nc2c1c(=O)n(CCCN1CCC(c3nnnn3-c3ccccc3)CC1)c(=O)n2C | 4.6 | –
85 | 3990 | CC#CCn1c(N2CCC[C@@H](N)C2)nc2c1c(=O)n(CCCN1CCN(c3ncc(CC)cn3)CC1)c(=O)n2C | – | –
84 | 1850 | CC#CCn1c(N2CCC[C@@H](N)C2)nc2c1c(=O)n(CCCN1CCN(c3ncc(CCC)cn3)CC1)c(=O)n2C | – | –

Further lines, the compound ahead of its results:

SMILES | Activity [2] [%] | EC50 [3] [nM] | inhibition at 1 h, 10 µM (DPP8/9) [%] | other results
CC#CCn1c(N2CCC[C@@H](N)C2)nc2c1c(=O)n(CCCN1CCN(c3nc(-c4ccccc4)no3)CC1)c(=O)n2C | 58 | – | – | Activity (Mus musculus [1]): Active
COc1c(Nc2ccc(S(C)(=O)=O)nc2C)ncnc1OC1CCN(C(=O)OC(C)C)CC1 [ADP-597] | – | – | – | Activity (Mus musculus [4]): 19.9%
CC#CCn1c(N2CCC[C@@H](N)C2)nc2c1c(=O)n(CCCN1CCC(c3nc(-c4ccccc4)no3)CC1)c(=O)n2C | 55 | – | – | –
N[C@@H](CC(=O)N1CCn2c(nnc2C(F)(F)F)C1)Cc1cc(F)c(F)cc1F [SITAGLIPTIN] | – | – | – | Activity (Mus musculus [4]): 27.3%
CC#CCn1c(N2CCC[C@@H](N)C2)nc2c1c(=O)n(CCCN1CCC(n3cc(-c4ccccc4)nn3)CC1)c(=O)n2C | 47 | – | 0 | remaining at 0.5 h [5]: 21%; remaining at 0.5 h [6]: 19.7%; remaining at 0.5 h [7]: 68.1%; IC50 (Vero): 25.9 µg/mL (≈ 44.3 µM)
CC#CCn1c(N2CCC[C@@H](N)C2)nc2c1c(=O)n(CCCN1CCN(c3nc(-c4ccccc4)cs3)CC1)c(=O)n2C | 56 | 650 | 0 | remaining at 0.5 h [5]: 68.3%; remaining at 0.5 h [6]: 39.6%; remaining at 0.5 h [7]: 91.5%; IC50 (Vero): 4.3 µg/mL (≈ 7.15 µM)
